Assay results taken from PubChem BioAssay.
Calls of active or inactive are those of the source.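 Rule for the calls, unless noted: active = GFP response above 150% of the DMSO level; inconclusive = fewer than 70 events counted for a yeast strain; inactive = the rest.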

Legend:
[1] = hit retest on RPL19A-GFP reporter strain – cell-based, S. cerevisiae, flow cytometry, cherry picks, mother/daughter gates, confirmation (AID 2270;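 active = GFP response below 50% of the DMSO control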); conditions: 3 h, at 10 µM, stronger effect = lower value, 100 = same GFP as DMSO wells
[2] = yeast TOR pathway reporter LAP4-GFP change – cell-based, cherry picks, flow cytometry, mother/daughter gates, confirmation (AID 2271;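 active = GFP response above 150% of the DMSO control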;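 note: ratio of sample to DMSO plate mean so 100% equals DMSO level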); conditions: S. cerevisiae LAP4-GFP strain, 3 h, at 10 µM, stronger effect = higher value, 100 means same as DMSO control
Summary of the method: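 System: GFP-fusion yeast strain | Input: Yeast cells seeded at OD600 of 0.2 | Technique: HT flow cytometry, GFP fluorescence channel | Read-out: % GFP response vs DMSO | Dosing: Single test-compound dose, 10 µM final | Controls: Positive rapamycin (400 ng/mL), negative DMSO | Times: 3 h treatment at 30 °C with rotation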

[3] = TOR pathway reporter MEP2-GFP, retest of hits – S. cerevisiae, flow cytometry GFP, cherry picks, confirmation (AID 2272;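 active = GFP response above 150% of the DMSO control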;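 note: ratio of well signal to plate DMSO mean so 100% equals DMSO level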); conditions: S. cerevisiae MEP2-GFP strain, 3 h, at 10 µM, stronger effect = higher value
[4] = yeast AGP1-GFP fluorescence change, single-dose – cell-based, flow cytometry, S. cerevisiae, cherry picks, confirmation (AID 2273);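 note: median GFP channel fluorescence over the whole cell population gate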; conditions: S. cerevisiae AGP1-GFP strain, 3 h, at 10 µM
[5] = TOR pathway CIT2 reporter hit retest – S. cerevisiae, GFP fusion, cherry picks, mother/daughter gates, confirmation (AID 2274); conditions: S. cerevisiae CIT2-GFP strain, flow cytometry, 3 h, at 10 µM, stronger effect = higher value
[6] = measured here: daughter cell gate
[7] = measured here: mother cell gate
[8] = measured here: daughter cell gate response
[9] = measured here: mother cell gate response

SMILES | GFP response vs DMSO [1] | GFP response vs DMSO [1, 6] [%] | GFP response vs DMSO [1, 7] [%] | GFP response relative to DMSO [2] | GFP response relative to DMSO [2, 8] [%] | GFP response relative to DMSO [2, 9] [%] | GFP response vs DMSO [3] | GFP response, % of DMSO [4] | GFP response, % of DMSO [5] | GFP response, % of DMSO [5, 6] [%] | GFP response, % of DMSO [5, 7] [%]
CCOC(=O)c1cnn(-c2cc(C)nc3c(-c4ccccc4)c(C)nn23)c1N | 96.6% (inactive) | 97.4 | 96.6 | 95.4% (inactive) | 96 | 94 | 105% (inactive) | 94.3% (inactive) | 98.3% (inactive) | 99.1 | 97.3
COc1ccc(-c2nc(N)n(C(C)=O)n2)cc1 | 103% (inactive) | 102 | 104 | 95% (inactive) | 97.2 | 95.2 | 102% (inactive) | 97.4% (inactive) | 110% (inactive) | 110 | 111
CN(C)c1ccc(N=Cc2nc(-c3ccccc3)oc2OC(=O)c2cccc(Br)c2)cc1 | 96.2% (inactive) | 90.4 | 89.1 | 93.7% (inactive) | 84.2 | 93 | 94.4% (inactive) | 98.1% (inactive) | 92.2% (inactive) | – | –
O=C(O)c1ccccc1C(=O)N1CCN(c2cccc(Cl)c2)CC1 | 97.2% (inactive) | 97 | 98.1 | 100% (inactive) | 97.9 | 96.5 | 97.5% (inactive) | 95.4% (inactive) | 96.4% (inactive) | 98.3 | 95.6
O=C(Nc1nc(-c2ccccc2)cs1)c1cccc([N+](=O)[O-])c1 | 102% (inactive) | 100 | 94.5 | 101% (inactive) | 95.9 | 95.2 | 105% (inactive) | 108% (inactive) | 98.8% (inactive) | – | –
COc1cccc(-c2noc(-c3cccnc3)n2)c1 | 97.2% (inactive) | 97.1 | 96.3 | 102% (inactive) | 102 | 100 | 101% (inactive) | 97.3% (inactive) | 103% (inactive) | 105 | 102
C=CCn1cc(/C=C/c2cc[n+](C)cc2)c2ccccc21 | 102% (inactive) | 99.6 | 103 | 108% (inactive) | 107 | 108 | 120% (inactive) | 97.8% (inactive) | 125% (inactive) | 119 | 127
CCc1ccc(NC(=O)c2nc(S(=O)(=O)Cc3ccccc3)ncc2Cl)cc1 | 94.8% (inactive) | 94.2 | 93.8 | 126% (inactive) | 118 | 124 | 97.5% (inactive) | 96% (inactive) | 87.8% (inactive) | 90.9 | 82.8
COc1cccc(CNC(=O)CCC(=O)N2Cc3cccc(OC)c3Oc3ncccc32)c1OC | 99.4% (inactive) | 99.9 | 99.2 | 95.4% (inactive) | 96 | 94 | 102% (inactive) | 100% (inactive) | 104% (inactive) | 105 | 104
Clc1ccc(Nc2ncnc3ccc(Br)cc23)cc1 | 98.4% (inactive) | 89.5 | 99 | 122% (inactive) | 102 | 124 | 95.4% (inactive) | 86.2% (inactive) | 86.3% (inactive) | 83.5 | 84
CCOC(=O)c1ccc2nc(Nc3nc4ccc(F)cc4s3)sc2c1 | 99.6% (inactive) | 98.1 | 99.3 | 101% (inactive) | 97.5 | 102 | 101% (inactive) | 105% (inactive) | 103% (inactive) | 103 | 103
O=C(c1ccccc1)N1CCN(c2ccccc2F)CC1 | 101% (inactive) | 102 | 99.6 | 105% (inactive) | 104 | 96.4 | 103% (inactive) | 99.1% (inactive) | 95.8% (inactive) | 97.6 | 90.4
CC(C)c1nnc(SCC(=O)N2CCc3ccccc32)n1C | 102% (inactive) | 101 | 101 | 96.2% (inactive) | 95.6 | 99.3 | 102% (inactive) | 97.6% (inactive) | 97.8% (inactive) | 98.1 | 96.6
OCC[n+]1ccc(/C=C/c2c[nH]c3ccccc23)cc1 | 108% (inactive) | 106 | 108 | 140% (inactive) | 143 | 141 | 164% (inactive) | 104% (inactive) | 141% (inactive) | 142 | 143
CCCc1[nH]nc2c1C(c1cccc(OC)c1)C(C#N)=C(N)O2 (stereo not given) | 103% (inactive) | 101 | 103 | 98.2% (inactive) | 95.9 | 97.3 | 105% (inactive) | 98.6% (inactive) | 102% (inactive) | 97.4 | 103
Cc1ccc(N2C3=C(C(=O)CC(C)(C)C3)C(c3cn(C)nc3C)C3=C2CC(C)(C)CC3=O)cc1 | 105% (inactive) | 102 | 104 | 119% (inactive) | 122 | 117 | 131% (inactive) | 103% (inactive) | 134% (inactive) | 132 | 132
O=C1CC(SCc2nc3ccccc3[nH]2)C(=O)N1c1cccc(F)c1 (stereo not given) | 98.7% (inactive) | 99.3 | 97.5 | 104% (inactive) | 105 | 105 | 99.3% (inactive) | 102% (inactive) | 103% (inactive) | 103 | 103

SMILES | GFP response vs DMSO [1] | GFP response vs DMSO [1, 6] [%] | GFP response vs DMSO [1, 7] [%] | GFP response relative to DMSO [2] | GFP response relative to DMSO [2, 8] [%] | GFP response relative to DMSO [2, 9] [%] | GFP response vs DMSO [3] | GFP response, % of DMSO [4] | GFP response, % of DMSO [5] | GFP response, % of DMSO [5, 6] [%] | GFP response, % of DMSO [5, 7] [%]
COCCN(CCOC)S(=O)(=O)c1ccc(C(=O)Nc2nnc(C)o2)cc1 | 100% (inactive) | 100 | 101 | 99.5% (inactive) | 97.5 | 98.4 | 99% (inactive) | 100% (inactive) | 102% (inactive) | 103 | 101
CC1=CCC(C(=O)O)C(C(=O)Nc2ccc(-c3nc4ccc(C)cc4s3)cc2)C1 (stereo not given) | 99.2% (inactive) | 100 | 100 | 96.1% (inactive) | 96.6 | 96.2 | 98.8% (inactive) | 101% (inactive) | 112% (inactive) | 110 | 113
CS(=O)(=O)Nc1ccc(C2=NN(S(C)(=O)=O)C(c3ccc4c(c3)OCO4)C2)cc1 (stereo not given) | 98.6% (inactive) | 98.4 | 99.4 | 97.4% (inactive) | 102 | 99.3 | 104% (inactive) | 102% (inactive) | 103% (inactive) | 99.7 | 103
O=C(Nc1nnc(-c2ccc(F)cc2)o1)c1cccc([N+](=O)[O-])c1 | 102% (inactive) | 97 | 101 | 157% (active) | 169 | 152 | 110% (inactive) | 97% (inactive) | 101% (inactive) | 103 | 99.3
N/C(Cc1ccc(Cl)cc1)=N\OC(=O)c1cccc2ccccc12 | 96.2% (inactive) | 82.1 | 82.6 | 199% (active) | 127 | 188 | 126% (inactive) | 88.1% (inactive) | 139% (inactive) | 97.4 | 127
O=C(O)C1CCC(NSc2ccccc2[N+](=O)[O-])CC1 (stereo not given) | 98.2% (inactive) | 95.9 | 95.2 | 145% (inactive) | 133 | 157 | 96.8% (inactive) | 101% (inactive) | 97.3% (inactive) | 99.2 | 94.4
CCOC(=O)c1cnn(-c2cc(C)nc3c(-c4ccccc4)cnn23)c1N | 96.7% (inactive) | 98.1 | 95.4 | 92.9% (inactive) | 92.9 | 94.4 | 103% (inactive) | 89.3% (inactive) | 98.6% (inactive) | 97.6 | 98.2
CC(=O)Nc1ccc(NC(=O)c2nc(S(=O)(=O)Cc3ccccc3)ncc2Cl)cc1 | 98.5% (inactive) | 99.8 | 96.9 | 106% (inactive) | 105 | 105 | 110% (inactive) | 96.8% (inactive) | 100% (inactive) | 101 | 99.3
Cc1noc2ncnc(Sc3ccc(Br)cc3)c12 | 97.2% (inactive) | 94.2 | 94.7 | 137% (inactive) | 133 | 135 | 103% (inactive) | 98.8% (inactive) | 108% (inactive) | 106 | 105
COc1ccc(-c2[nH]ncc2-c2ccc(Cl)cc2)c(O)c1 | 101% (inactive) | 97.8 | 99.4 | 103% (inactive) | 100 | 105 | 102% (inactive) | 93.7% (inactive) | 104% (inactive) | 101 | 105
CCOc1cc(-c2nc3cc(C)ccn3c2NCC2CCCO2)ccc1O (stereo not given) | 103% (inactive) | 105 | 101 | 88.2% (inactive) | 91.3 | 87.3 | 103% (inactive) | 97.9% (inactive) | 104% (inactive) | 108 | 104
CC(=O)Nc1ccc(-c2csc(NC(=O)c3ccc(C)o3)n2)cc1 | 98.4% (inactive) | 98.1 | 99.8 | 97.9% (inactive) | 99.2 | 98.3 | 100% (inactive) | 98.3% (inactive) | 105% (inactive) | 106 | 104
Cn1cnnc1SCC(=O)Nc1nc(-c2ccc(F)cc2)cs1 | 100% (inactive) | 99.1 | 101 | 97% (inactive) | 95.9 | 97.3 | 103% (inactive) | 99.4% (inactive) | 102% (inactive) | 103 | 102
Nc1ccccc1NC(=O)c1ccccc1 | 101% (inactive) | 103 | 99.8 | 98.9% (inactive) | 96 | 99.5 | 106% (inactive) | 98.4% (inactive) | 101% (inactive) | 103 | 103
O=C(OCn1ncc(Br)c(Br)c1=O)c1ccccc1Cl | 94.1% (inactive) | 96.2 | 90.1 | 172% (active) | 150 | 167 | 112% (inactive) | 105% (inactive) | 95% (inactive) | 104 | 86.3
CC1CCCCN1S(=O)(=O)c1ccc(C(=O)Nc2nnc(-c3ccccc3Cl)o2)cc1 (stereo not given) | 97.8% (inactive) | 97.9 | 98.4 | 94.1% (inactive) | 94.4 | 91.9 | 102% (inactive) | 98.3% (inactive) | 99.7% (inactive) | 101 | 98.5
CC1=NNC(=O)/C1=C\c1cn(-c2ccccc2)nc1-c1ccc(Cl)cc1 | 97.6% (inactive) | 98.3 | 98.5 | 107% (inactive) | 101 | 114 | 101% (inactive) | 105% (inactive) | 97.2% (inactive) | 96.8 | 95.7
